Measured values reported in ChEMBL document CHEMBL5705889, “Novel mutant-selective EGFR kinase inhibitors against EGFR T790M” (Nature, 2009).
Activity calls are given as the source filed them. The calls are words filed in the database; no cut-off is given here.

Assays:
[1] = Drug concentration in mouse plasma at 10 mg/kg, po administered as single dose and measured after 4 hrs; assay type: ADME, organism-based
Mus musculus [2] = assay: In vivo inhibition of ERK1/2 phosphorylation in transgenic mouse harboring EGFR L858R/T790M mutant at 2.5 to 25 mg/kg administered as two doses separated by 16 hours by immunoblot analysis; assay type: functional, organism-based; details: dose 2.5-25 mg/kg
In short: (§1)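 Transgenic mice gavaged with compound in 10% 1-methyl-2-pyrrolidinone:90% PEG-300 vehicle; phosphorylation assessed in tissue by immunoblotting per standard protocols.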

[3] = target: Mitogen-activated protein kinase; ERK1/ERK2 (Homo sapiens) (UniProt P27361+P28482); assay: Inhibition of ERK1/2 phosphorylation in human PC9 Gefitinib-resistant (GR) cells at 0.01 to 1 uM incubated for 16 hrs by immunoblot analysis; assay type: cell-based; details: PC9 Gefitinib-resistant (GR) cell, dose 0.01-1 µM
[4] = Drug concentration in mouse plasma at 1 mg/kg, iv administered as single dose and measured after 0.25 hrs; assay type: ADME, organism-based
Mus musculus [5] = assay: In vivo inhibition of ERK1/2 phosphorylation in transgenic mouse harboring EGFR del E746_A750/T790M mutant at 2.5 to 25 mg/kg administered as two doses separated by 16 hours by immunoblot analysis; assay type: functional, organism-based; details: dose 2.5-25 mg/kg; in short: as §1
[6] = target: RAC-alpha serine/threonine-protein kinase (Homo sapiens) (UniProt P31749); assay: Inhibition of AKT phosphorylation in human PC9 Gefitinib-resistant (GR) cells at 0.01 to 1 uM incubated for 16 hrs by immunoblot analysis; assay type: cell-based; details: PC9 Gefitinib-resistant (GR) cell, dose 0.01-1 µM
[7] = Cmax in mouse at 10 mg/kg, po administered as single dose; assay type: ADME, organism-based; details: in vivo
[8] = Drug concentration in mouse plasma at 10 mg/kg, po administered as single dose and measured after 0.25 hrs; assay type: ADME, organism-based
Mus musculus [9] = assay: In vivo antitumor activity in transgenic mouse harboring EGFR delE746_A750/T790M mutant assessed as decrease in Ki67 positive cells at 25 mg/kg administered via gavage for 2 weeks by immunohistochemical analysis; assay type: functional, organism-based
In short: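 Transgenic EGFR T790M mutant mice were given daily gavage at 25mg/kg in 10% 1-methyl-2-pyrrolidinone:90% PEG-300 vehicle, alongside vehicle-alone controls. Tumor tissue was immunostained by standard protocols, and TUNEL-positive and Ki67-positive cells were counted.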

[10] = Drug concentration in mouse plasma at 1 mg/kg, iv administered as single dose and measured after 0.5 hrs; assay type: ADME, organism-based
Mus musculus [11] = assay: In vivo antitumor activity in transgenic mouse harboring EGFR Del19/T790M mutant assessed as tumor regression at 25 mg/kg, administered via gavage for 2 weeks; assay type: functional, organism-based
In short: (§2)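 Inducible bitransgenic mice carrying EGFR T790M/L858R or exon19 deletion-T790M were dosed by daily gavage at 25mg/kg. The vehicle was 10% 1-methyl-2-pyrrolidinone:90% PEG-300, and the control group received vehicle alone. Tumor response was followed by MRI scanning.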

NCI-H3255 = assay: Antiproliferative activity against human NCI-H3255 cells harboring EGFR L858R mutant assessed as inhibition of cell growth incubated for 72 hrs by MTS assay; assay type: functional, cell-based; details: NCI-H3255, 72 h
Focal adhesion kinase 1 = Focal adhesion kinase 1 (Homo sapiens, UniProt Q05397); assay: Binding affinity to FAK (unknown origin) assessed as dissociation constant
BaF3 [12] = assay: Prevention of EGFR T790M mutant development in mouse BaF3 cells harboring delE746_A750 mutant assessed as reduction in resistant clones with T790M mutant at 0.001 to 1 uM; assay type: functional, cell-based; details: dose 0.001-1 µM
In short: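 Ba/F3 cells with EGFR L858R or delE746_A750 mutagenized with N-ethyl-N-nitrosourea, then expanded in 100 nM or 1 μM inhibitor; resistant clones isolated and characterized for EGFR T790M.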

Mus musculus [13] = assay: In vivo inhibition of AKT phosphorylation in transgenic mouse harboring EGFR del E746_A750/T790M mutant at 2.5 to 25 mg/kg administered as two doses separated by 16 hours by immunoblot analysis; assay type: functional, organism-based; details: dose 2.5-25 mg/kg
[14] = Drug concentration in mouse plasma at 10 mg/kg, po administered as single dose and measured after 2 hrs; assay type: ADME, organism-based
[15] = Drug concentration in mouse plasma at 1 mg/kg, iv administered as single dose and measured after 0.08 hrs; assay type: ADME, organism-based
[16] = target: ALK tyrosine kinase receptor (Homo sapiens, UniProt Q9UM73); assay: Binding affinity of ALK (unknown origin) assessed as dissociation constant
[17] = target: NUAK family SNF1-like kinase 1 (Homo sapiens, UniProt O60285); assay: Binding affinity to ARK5 (unknown origin) assessed as dissociation constant
[18] = Drug concentration in mouse plasma at 10 mg/kg, po administered as single dose and measured after 8 hrs; assay type: ADME, organism-based
[19] = Clearance in mouse at 1 mg/kg, iv administered as single dose; assay type: ADME, organism-based; details: in vivo
[20] = AUC(0 to t) in mouse at 10 mg/kg, po administered as single dose; assay type: ADME, organism-based; details: in vivo
BaF3 [21] = assay: cells; assay type: functional, cell-based; details: Mus musculus, BaF3, 72 h
[22] = target: Epidermal growth factor receptor (Homo sapiens, UniProt P00533); assay: Inhibition of EGFR phosphorylation in human NCI-H1975 cells at 0.01 to 1 uM incubated for 16 hrs by immunoblot analysis; assay type: cell-based; details: dose 0.01-1 µM
[23] = target: Cyclin-G-associated kinase (Homo sapiens, UniProt O14976); assay: Binding affinity to GAK (unknown origin) assessed as dissociation constant
PC-9 [24] = assay: cells; assay type: functional, cell-based; details: Homo sapiens, PC-9, 72 h
BaF3 [25] = assay: cells; assay type: functional, cell-based; details: Mus musculus, BaF3, 72 h; remark: listed apart in the source
BaF3 [26] = assay: cells; assay type: functional, cell-based; details: Mus musculus, BaF3, 72 h; remark: listed apart in the source
[27] = MRT in mouse at 10 mg/kg, po administered as single dose; assay type: ADME, organism-based; details: in vivo
[28] = Drug concentration in mouse plasma at 10 mg/kg, po administered as single dose and measured after 24 hrs; assay type: ADME, organism-based
[29] = Tmax in mouse at 10 mg/kg, po administered as single dose; assay type: ADME, organism-based; details: in vivo
PC-9 [30] = assay: Prevention of EGFR T790M mutant development in human PC-9 cells harboring delE746_A750 mutant assessed as reduction in resistant cells with T790M mutant at 1 uM; assay type: functional, cell-based
[31] = C0 in mouse at 1 mg/kg, iv administered as single dose; assay type: ADME, organism-based; details: in vivo
[32] = Toxicity in mouse harboring EGFR del E746_A750/T790M mutant assessed as effect on total white blood cell count at 25 mg/kg administered via gavage for 2 weeks; assay type: organism-based; details: in vivo, po, 336 h
In short: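 Inducible bitransgenic tumor mice gavaged daily, 25 mg/kg, vehicle NMP (10% 1-methyl-2-pyrrolidinone, 90% PEG-300), compared against vehicle-treated mice; weight, serum creatine and total white blood cell count monitored during the study.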

Mus musculus [33] = assay: In vivo antitumor activity in transgenic mouse harboring EGFR L858R/T790M mutant assessed as tumor regression at 25 mg/kg, administered via gavage for 2 weeks; assay type: functional, organism-based; in short: as §2

Sequence of NUAK family SNF1-like kinase 1 (O60285 whole entry): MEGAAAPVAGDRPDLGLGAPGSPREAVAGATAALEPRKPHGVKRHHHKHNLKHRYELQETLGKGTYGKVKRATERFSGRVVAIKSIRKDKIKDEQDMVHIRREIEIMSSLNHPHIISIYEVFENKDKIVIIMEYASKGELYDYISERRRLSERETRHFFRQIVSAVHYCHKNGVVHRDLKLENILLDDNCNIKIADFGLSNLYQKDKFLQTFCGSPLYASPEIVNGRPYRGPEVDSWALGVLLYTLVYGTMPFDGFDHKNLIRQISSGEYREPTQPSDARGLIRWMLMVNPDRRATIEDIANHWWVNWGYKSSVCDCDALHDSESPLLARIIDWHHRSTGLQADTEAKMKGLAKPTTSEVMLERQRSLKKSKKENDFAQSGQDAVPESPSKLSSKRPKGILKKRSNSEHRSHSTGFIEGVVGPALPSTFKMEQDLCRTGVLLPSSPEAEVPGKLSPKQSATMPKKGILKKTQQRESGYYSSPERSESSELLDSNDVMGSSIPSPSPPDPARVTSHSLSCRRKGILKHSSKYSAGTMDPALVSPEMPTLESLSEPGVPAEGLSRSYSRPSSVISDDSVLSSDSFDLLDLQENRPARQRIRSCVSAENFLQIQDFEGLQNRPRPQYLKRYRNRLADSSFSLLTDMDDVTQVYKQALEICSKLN
Sequence of Focal adhesion kinase 1 (Q05397 whole entry): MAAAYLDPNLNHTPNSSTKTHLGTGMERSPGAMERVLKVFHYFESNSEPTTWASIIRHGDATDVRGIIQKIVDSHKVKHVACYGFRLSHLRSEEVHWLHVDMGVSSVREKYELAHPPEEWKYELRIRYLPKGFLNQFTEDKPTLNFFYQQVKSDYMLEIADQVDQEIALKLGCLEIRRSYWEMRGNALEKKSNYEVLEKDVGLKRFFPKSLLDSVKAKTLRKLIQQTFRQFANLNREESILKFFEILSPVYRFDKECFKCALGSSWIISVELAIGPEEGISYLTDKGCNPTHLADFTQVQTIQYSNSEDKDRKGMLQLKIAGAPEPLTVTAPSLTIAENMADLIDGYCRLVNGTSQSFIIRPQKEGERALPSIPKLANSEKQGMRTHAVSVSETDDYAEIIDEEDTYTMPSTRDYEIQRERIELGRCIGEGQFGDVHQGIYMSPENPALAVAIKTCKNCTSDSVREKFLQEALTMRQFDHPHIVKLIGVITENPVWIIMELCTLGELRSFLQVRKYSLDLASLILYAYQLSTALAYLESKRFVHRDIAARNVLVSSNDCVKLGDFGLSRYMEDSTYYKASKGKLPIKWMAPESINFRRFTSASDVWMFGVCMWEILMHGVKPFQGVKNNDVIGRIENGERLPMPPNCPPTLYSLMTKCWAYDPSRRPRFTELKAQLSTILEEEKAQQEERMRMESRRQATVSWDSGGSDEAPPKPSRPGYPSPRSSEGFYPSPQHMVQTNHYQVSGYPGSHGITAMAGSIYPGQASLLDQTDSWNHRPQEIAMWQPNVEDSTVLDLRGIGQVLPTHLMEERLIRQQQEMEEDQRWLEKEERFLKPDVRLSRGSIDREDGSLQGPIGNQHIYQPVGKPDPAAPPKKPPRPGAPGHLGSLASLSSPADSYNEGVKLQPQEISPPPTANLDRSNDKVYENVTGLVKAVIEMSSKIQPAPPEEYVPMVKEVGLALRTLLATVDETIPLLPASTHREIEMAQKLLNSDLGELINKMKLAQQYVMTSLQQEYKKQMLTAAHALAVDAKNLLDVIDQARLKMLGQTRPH
Sequence of ALK tyrosine kinase receptor (Q9UM73 whole entry): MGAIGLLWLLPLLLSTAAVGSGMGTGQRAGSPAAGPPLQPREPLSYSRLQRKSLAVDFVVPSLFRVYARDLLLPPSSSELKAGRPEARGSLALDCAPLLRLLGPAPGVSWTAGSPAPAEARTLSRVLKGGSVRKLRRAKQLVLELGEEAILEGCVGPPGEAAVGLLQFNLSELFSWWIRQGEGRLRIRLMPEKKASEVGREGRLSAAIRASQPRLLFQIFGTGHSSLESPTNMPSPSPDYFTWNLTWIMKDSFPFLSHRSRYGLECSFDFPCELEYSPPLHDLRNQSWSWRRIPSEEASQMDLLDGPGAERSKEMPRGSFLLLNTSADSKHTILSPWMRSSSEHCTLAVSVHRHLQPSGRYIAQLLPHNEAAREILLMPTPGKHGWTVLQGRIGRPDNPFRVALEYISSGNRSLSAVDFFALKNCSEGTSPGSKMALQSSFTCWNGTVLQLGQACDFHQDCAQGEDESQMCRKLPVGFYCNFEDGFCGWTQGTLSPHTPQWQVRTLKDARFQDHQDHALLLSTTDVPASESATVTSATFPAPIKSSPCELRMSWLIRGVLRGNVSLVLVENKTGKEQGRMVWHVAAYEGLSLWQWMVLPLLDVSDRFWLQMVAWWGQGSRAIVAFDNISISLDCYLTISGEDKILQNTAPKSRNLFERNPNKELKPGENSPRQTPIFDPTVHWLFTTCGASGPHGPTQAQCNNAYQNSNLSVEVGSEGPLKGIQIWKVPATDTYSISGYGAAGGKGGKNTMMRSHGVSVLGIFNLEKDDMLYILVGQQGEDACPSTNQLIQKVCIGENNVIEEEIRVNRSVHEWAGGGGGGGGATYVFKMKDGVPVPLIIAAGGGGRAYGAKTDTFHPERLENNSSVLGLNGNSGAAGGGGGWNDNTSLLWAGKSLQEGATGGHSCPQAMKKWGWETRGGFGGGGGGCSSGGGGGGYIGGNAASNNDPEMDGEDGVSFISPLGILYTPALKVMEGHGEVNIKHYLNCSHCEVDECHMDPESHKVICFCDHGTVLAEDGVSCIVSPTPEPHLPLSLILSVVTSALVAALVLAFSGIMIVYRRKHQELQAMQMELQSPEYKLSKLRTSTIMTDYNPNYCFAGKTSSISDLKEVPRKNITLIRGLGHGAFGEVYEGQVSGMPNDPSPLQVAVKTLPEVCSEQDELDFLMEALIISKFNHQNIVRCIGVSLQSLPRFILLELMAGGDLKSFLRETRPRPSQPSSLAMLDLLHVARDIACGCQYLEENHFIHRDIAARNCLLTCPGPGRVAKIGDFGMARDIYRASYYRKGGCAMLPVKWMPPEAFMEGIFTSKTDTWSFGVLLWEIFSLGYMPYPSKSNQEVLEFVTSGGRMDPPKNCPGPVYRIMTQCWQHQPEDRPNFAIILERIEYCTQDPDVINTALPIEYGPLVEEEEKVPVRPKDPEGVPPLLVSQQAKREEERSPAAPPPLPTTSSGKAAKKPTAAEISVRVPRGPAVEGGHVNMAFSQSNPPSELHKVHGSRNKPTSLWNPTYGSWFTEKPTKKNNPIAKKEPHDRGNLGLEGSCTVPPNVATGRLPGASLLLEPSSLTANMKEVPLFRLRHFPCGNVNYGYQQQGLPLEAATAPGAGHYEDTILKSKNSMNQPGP
Sequence of Mitogen-activated protein kinase; ERK1/ERK2 (Homo sapiens) (P27361 whole entry, looked up): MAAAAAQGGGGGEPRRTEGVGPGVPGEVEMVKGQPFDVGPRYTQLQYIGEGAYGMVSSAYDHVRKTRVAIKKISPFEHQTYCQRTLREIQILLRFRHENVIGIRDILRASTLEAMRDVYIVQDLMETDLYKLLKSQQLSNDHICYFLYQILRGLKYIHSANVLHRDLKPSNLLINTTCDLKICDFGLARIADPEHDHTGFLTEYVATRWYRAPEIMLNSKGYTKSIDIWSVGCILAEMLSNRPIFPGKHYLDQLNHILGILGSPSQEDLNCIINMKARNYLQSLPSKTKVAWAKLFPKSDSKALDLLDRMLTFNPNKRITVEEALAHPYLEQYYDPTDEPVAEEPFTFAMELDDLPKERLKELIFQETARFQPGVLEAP
Sequence of Mitogen-activated protein kinase; ERK1/ERK2 (Homo sapiens) (P28482 whole entry, looked up): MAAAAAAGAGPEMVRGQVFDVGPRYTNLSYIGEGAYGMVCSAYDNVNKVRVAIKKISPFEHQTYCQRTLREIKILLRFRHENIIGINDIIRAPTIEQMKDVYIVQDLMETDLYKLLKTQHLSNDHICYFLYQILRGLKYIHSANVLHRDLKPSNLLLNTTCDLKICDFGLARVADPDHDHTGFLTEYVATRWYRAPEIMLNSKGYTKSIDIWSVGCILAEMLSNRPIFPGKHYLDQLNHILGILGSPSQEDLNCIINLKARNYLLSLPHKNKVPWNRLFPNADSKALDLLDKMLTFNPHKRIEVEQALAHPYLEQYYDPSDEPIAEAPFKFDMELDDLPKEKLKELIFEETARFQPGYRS
Sequence of RAC-alpha serine/threonine-protein kinase (Homo sapiens) (P31749 whole entry): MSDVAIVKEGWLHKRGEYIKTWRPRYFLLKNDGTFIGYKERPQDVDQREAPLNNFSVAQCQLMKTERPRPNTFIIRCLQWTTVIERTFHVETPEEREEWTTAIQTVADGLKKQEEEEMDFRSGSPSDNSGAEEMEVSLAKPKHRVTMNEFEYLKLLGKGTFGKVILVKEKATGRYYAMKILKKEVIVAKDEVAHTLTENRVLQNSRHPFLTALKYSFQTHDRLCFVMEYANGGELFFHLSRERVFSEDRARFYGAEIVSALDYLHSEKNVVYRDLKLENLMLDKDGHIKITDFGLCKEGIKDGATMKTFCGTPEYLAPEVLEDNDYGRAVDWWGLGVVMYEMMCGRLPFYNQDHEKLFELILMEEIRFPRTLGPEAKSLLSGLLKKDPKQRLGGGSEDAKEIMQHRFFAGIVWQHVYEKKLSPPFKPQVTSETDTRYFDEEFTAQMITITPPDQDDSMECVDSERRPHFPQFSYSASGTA

With C=CC(=O)Nc1cccc(Oc2nc(Nc3ccc(N4CCN(C)CC4)cc3OC)ncc2Cl)c1 the concentration at 4 h [1] was 214 ng/mL, the inhibition (Mus musculus [2]) was “Active” and the inhibition [3] was “Active”. For the same molecule, the concentration at 0.25 h [4] was 627 ng/mL, the inhibition (Mus musculus [5]) was “Active” and the inhibition [6] was “Active”. The Cmax [7] was 429 ng/mL, the concentration at 0.25 h [8] was 429 ng/mL and the Activity (Mus musculus [9]) was “Active”. For the same molecule, the concentration at 0.5 h [10] was 451 ng/mL, the Activity (Mus musculus [11]) was “Active” and the IC50 (NCI-H3255) was 89 nM. The Kd (Focal adhesion kinase 1) was 78 nM, the Activity (BaF3 [12]) was “Active” and the inhibition (Mus musculus [13]) was “Active”. It also gave a concentration at 2 h [14] of 422 ng/mL, a concentration at 0.08 h [15] of 1130 ng/mL and a Kd [16] of 300 nM. It also gave a Kd [17] of 91 nM, a concentration at 8 h [18] of 59.2 ng/mL and a clearance [19] of 17.1 mL/min/kg. The AUC(0-t) [20] was 2390 ng·h/mL, the IC50 (BaF3 [21]) was > 3300 nM and the inhibition [22] was “Active”. The Kd [23] was 91 nM, the IC50 (PC-9 [24]) was 36 nM and the IC50 (BaF3 [25]) was 35 nM. It also gave an IC50 (BaF3 [26]) of 2 nM, an MRT [27] of 3.98 h and a concentration at 24 h [28] of 0.82 ng/mL. For the same molecule, the Tmax [29] was 0.25 h, the Activity (PC-9 [30]) was “Active” and the C0 [31] was 1480 ng/mL. The Activity [32] was “Non-Toxic” and the Activity (Mus musculus [33]) was “Active”.
